From ChEMBL document CHEMBL4480400, “Development of an N-Acyl Amino Acid That Selectively Inhibits the Glycine Transporter 2 To Produce Analgesia in a Rat Model of Chronic Pain” (J Med Chem, 2019)
Calls of active or inactive are those of the source. The calls are words filed in the database; no cut-off is given here.

Legend:
[1] = target: Sodium-dependent noradrenaline transporter (Homo sapiens) (UniProt P23975); assay: Displacement of [125I] RTI-55 from recombinant human full length NET expressed in MDCK cells at 10 uM after 120 mins by scintillation counting relative to control; format: cell-based
Sodium-dependent noradrenaline transporter (Homo sapiens), sequence (P23975 whole entry): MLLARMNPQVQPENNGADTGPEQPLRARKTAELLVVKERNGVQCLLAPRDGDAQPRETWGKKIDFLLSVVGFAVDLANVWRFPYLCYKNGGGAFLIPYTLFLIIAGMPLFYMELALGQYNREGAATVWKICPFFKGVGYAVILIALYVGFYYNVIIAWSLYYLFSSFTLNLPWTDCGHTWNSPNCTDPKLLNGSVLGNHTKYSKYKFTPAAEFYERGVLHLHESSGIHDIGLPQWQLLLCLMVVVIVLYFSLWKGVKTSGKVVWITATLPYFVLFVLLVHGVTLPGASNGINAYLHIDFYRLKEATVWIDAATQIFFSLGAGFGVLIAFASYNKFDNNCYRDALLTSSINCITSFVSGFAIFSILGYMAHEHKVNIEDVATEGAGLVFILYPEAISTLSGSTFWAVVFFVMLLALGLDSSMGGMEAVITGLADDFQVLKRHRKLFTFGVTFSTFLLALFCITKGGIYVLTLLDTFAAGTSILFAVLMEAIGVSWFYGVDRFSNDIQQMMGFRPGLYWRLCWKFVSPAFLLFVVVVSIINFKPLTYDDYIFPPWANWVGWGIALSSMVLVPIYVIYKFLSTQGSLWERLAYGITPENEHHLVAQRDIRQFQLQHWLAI

[2] = Drug degradation in human liver microsomes at 1 uM measured over 60 mins by LC-MS/MS analysis; format: ADME, Microsome; details: read-out: Drug degradation
Procedure, shortened: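 Human or rat liver microsomes (0.4 mg/mL protein final) in 0.1 M phosphate buffer pH 7.4 with 1 μM compound at 37°C. Reaction started with an NADPH-regenerating system plus MgCl2. Samples were quenched with ice-cold acetonitrile at time points over 60 min. Remaining parent was measured by LC-MS, and the first-order depletion rate constant came from an exponential decay fit.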

[3] = Degradation half life in rat plasma at 1000 ng/ml by LC-MS/MS analysis; format: ADME, cell-free
Procedure, shortened: (§1)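 Pooled human plasma (3 donors) or pooled male Sprague-Dawley rat plasma, thawed at 37°C. Spiked to a nominal 1000 ng/mL final (0.2% DMSO, 0.4% acetonitrile final) and incubated at 37°C. Aliquots were snap-frozen at time points over 4 h (n=3 per time point). Quantified by LC-MS against a same-species blank-plasma calibration with a leucine enkephalin internal standard.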

[4] = Drug degradation in human plasma at 1000 ng/ml measured over 240 mins by LC-MS/MS analysis; format: ADME, cell-free; details: read-out: Drug degradation; procedure, shortened: as §1
[5] = Degradation half life in human plasma at 1000 ng/ml by LC-MS/MS analysis; format: ADME, cell-free; procedure, shortened: as §1
[6] = target: T1, Alpha-2A adrenergic receptor (Homo sapiens) (UniProt P08913); assay: Displacement of [3H]RX821002 from recombinant human alpha2A adrenoceptor at 10 uM after 60 mins by scintillation counting relative to control
T1 sequence (whole entry): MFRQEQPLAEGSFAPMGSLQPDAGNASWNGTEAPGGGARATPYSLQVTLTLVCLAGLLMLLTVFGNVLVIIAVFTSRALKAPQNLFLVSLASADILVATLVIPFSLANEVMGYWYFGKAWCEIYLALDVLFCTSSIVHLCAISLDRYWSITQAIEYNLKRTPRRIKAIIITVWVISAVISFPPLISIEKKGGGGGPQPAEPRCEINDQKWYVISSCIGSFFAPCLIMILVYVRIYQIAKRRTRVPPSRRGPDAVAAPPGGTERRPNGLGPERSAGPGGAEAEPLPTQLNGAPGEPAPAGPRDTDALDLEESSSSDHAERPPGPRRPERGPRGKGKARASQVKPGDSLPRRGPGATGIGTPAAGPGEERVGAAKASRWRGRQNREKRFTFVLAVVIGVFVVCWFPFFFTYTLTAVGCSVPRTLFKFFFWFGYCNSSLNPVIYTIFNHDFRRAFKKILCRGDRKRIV

[7] = target: T2, Sodium- and chloride-dependent glycine transporter 2 (Homo sapiens, UniProt Q9Y345); assay: Inhibition of recombinant human GlyT2a expressed in Xenopus laevis oocytes assessed as reduction in channel current by two-electrode voltage clamp electrophysiology; format: cell-based
T2 sequence (Q9Y345 whole entry): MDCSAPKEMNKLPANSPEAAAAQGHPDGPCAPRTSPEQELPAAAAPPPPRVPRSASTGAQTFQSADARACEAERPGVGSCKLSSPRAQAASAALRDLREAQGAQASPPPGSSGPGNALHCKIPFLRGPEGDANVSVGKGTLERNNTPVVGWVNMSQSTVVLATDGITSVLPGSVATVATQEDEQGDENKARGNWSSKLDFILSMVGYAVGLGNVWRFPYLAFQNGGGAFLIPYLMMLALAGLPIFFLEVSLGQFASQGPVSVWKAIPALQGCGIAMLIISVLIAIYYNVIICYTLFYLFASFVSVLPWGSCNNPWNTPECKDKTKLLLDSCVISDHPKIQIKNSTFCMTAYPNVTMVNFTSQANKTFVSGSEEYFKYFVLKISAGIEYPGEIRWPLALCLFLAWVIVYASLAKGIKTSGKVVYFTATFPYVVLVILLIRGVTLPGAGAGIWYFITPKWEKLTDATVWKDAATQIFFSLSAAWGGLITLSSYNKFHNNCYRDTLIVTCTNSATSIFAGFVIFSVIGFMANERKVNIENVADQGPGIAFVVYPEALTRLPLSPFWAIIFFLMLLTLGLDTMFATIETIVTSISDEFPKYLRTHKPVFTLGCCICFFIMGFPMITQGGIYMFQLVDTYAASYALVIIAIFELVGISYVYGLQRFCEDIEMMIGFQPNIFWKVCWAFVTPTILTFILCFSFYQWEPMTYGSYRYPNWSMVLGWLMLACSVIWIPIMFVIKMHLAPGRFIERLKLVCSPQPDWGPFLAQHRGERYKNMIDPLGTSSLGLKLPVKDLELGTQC

[8] = target: Mu-type opioid receptor (Mus musculus) (UniProt P42866); assay: Antagonist activity at MOR in mouse AtT-20 cells assessed as inhibition of agonist-induced IGIRK currents at 1 uM in presence of -60 mV holding potential measured every 2 secs by patch clamp assay; format: cell-based
Mu-type opioid receptor (Mus musculus), sequence (P42866 whole entry): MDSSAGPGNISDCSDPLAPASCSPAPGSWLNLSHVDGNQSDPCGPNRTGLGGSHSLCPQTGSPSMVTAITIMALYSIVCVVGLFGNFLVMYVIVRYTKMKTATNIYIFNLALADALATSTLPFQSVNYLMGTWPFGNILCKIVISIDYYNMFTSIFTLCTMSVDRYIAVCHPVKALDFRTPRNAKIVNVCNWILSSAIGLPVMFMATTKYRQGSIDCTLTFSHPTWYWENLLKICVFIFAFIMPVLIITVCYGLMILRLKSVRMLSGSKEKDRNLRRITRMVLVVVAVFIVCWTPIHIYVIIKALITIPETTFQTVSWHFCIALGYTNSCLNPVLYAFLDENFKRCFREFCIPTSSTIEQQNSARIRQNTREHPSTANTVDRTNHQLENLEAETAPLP

[9] = target: Cannabinoid receptor 1 (Homo sapiens) (UniProt P21554); assay: Antagonist activity at human CB1 receptor
Cannabinoid receptor 1 (Homo sapiens), sequence (P21554 whole entry): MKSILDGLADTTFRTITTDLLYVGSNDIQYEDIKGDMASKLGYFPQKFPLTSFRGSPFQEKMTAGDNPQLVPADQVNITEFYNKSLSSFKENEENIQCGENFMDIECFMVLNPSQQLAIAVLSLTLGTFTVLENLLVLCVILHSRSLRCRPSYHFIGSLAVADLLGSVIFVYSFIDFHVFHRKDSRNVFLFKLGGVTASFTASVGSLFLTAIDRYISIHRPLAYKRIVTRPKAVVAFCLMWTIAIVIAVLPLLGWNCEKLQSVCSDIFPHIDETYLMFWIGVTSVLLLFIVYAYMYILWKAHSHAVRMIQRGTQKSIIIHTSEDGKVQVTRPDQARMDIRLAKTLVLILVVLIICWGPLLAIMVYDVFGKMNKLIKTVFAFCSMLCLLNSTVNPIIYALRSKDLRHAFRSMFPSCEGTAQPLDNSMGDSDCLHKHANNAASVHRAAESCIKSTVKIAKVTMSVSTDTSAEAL

[10] = Tmax in Sprague-Dawley rat plasma at 27.5 mg/kg, ip by UPLC analysis; format: ADME, organism-based
Procedure, shortened: (§2)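 Male Sprague-Dawley rats (250–306 g) got one ip dose of a suspension (10% v/v DMSO, 1% solutol HS-15 in 50 mM PBS, pH 7.4). Terminal cardiac-puncture heparinised plasma and whole brain were sampled over 24 h, n=3 rats per time point. Samples were extracted by protein precipitation and read by UPLC-MS/MS in positive ESI MRM with a diazepam internal standard. Parameters are non-compartmental; the time-averaged B/P comes from AUC0-24h.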

[11] = Half life in Sprague-Dawley rat plasma at 27.5 mg/kg, ip by UPLC analysis; format: ADME, organism-based; procedure, shortened: as §2
[12] = AUC (0 to 24 hrs) in Sprague-Dawley rat plasma at 27.5 mg/kg, ip by UPLC analysis; format: ADME, organism-based; parameters: dose 27.5 mg/kg, time < 24 hr, route intraperitoneal; details: in vivo; procedure, shortened: as §2
[13] = Ratio of drug uptake in Sprague-Dawley rat brain to plasma at 27.5 mg/kg, ip after 1 hr by UPLC analysis; format: ADME, organism-based; details: read-out: BPR; procedure, shortened: as §2
[14] = Toxicity in Sprague-Dawley rat model of neuropathic pain assessed as incidence of localized pain rat 30 mg/kg, ip administered as single dose measured up to 15 mins post injection; format: organism-based; details: in vivo, 0.25 h
[15] = Time averaged ratio of drug uptake in Sprague-Dawley rat brain to plasma at 27.5 mg/kg, ip after 24 hrs by UPLC analysis; format: ADME, organism-based; details: read-out: BPR; procedure, shortened: as §2
[16] = target: T3, Sodium- and chloride-dependent glycine transporter 2 (Homo sapiens) (UniProt Q9Y345); assay: Reversible inhibition of recombinant human GlyT2a expressed in Xenopus laevis oocytes assessed as recovery of transport current at IC50 followed by compound wash out followed by glycine re-application at 5 mins intervals throughout wash time course and measured after 25 mins by two-electrode voltage clamp electrophysiology; format: cell-based
T3 sequence (whole entry): T2 sequence (Q9Y345 whole entry)

[17] = target: Sodium channel protein type 1 subunit alpha (Homo sapiens) (UniProt P35498); assay: Inhibition of human NaV1.1 expressed in HEK293 cells at 1 uM; format: cell-based
[18] = target: Sodium channel protein type 3 subunit alpha (Homo sapiens) (UniProt Q9NY46); assay: Inhibition of human NaV1.3 expressed in HEK293 cells at 1 uM; format: cell-based
Sodium channel protein type 3 subunit alpha (Homo sapiens), sequence (Q9NY46 whole entry, looked up): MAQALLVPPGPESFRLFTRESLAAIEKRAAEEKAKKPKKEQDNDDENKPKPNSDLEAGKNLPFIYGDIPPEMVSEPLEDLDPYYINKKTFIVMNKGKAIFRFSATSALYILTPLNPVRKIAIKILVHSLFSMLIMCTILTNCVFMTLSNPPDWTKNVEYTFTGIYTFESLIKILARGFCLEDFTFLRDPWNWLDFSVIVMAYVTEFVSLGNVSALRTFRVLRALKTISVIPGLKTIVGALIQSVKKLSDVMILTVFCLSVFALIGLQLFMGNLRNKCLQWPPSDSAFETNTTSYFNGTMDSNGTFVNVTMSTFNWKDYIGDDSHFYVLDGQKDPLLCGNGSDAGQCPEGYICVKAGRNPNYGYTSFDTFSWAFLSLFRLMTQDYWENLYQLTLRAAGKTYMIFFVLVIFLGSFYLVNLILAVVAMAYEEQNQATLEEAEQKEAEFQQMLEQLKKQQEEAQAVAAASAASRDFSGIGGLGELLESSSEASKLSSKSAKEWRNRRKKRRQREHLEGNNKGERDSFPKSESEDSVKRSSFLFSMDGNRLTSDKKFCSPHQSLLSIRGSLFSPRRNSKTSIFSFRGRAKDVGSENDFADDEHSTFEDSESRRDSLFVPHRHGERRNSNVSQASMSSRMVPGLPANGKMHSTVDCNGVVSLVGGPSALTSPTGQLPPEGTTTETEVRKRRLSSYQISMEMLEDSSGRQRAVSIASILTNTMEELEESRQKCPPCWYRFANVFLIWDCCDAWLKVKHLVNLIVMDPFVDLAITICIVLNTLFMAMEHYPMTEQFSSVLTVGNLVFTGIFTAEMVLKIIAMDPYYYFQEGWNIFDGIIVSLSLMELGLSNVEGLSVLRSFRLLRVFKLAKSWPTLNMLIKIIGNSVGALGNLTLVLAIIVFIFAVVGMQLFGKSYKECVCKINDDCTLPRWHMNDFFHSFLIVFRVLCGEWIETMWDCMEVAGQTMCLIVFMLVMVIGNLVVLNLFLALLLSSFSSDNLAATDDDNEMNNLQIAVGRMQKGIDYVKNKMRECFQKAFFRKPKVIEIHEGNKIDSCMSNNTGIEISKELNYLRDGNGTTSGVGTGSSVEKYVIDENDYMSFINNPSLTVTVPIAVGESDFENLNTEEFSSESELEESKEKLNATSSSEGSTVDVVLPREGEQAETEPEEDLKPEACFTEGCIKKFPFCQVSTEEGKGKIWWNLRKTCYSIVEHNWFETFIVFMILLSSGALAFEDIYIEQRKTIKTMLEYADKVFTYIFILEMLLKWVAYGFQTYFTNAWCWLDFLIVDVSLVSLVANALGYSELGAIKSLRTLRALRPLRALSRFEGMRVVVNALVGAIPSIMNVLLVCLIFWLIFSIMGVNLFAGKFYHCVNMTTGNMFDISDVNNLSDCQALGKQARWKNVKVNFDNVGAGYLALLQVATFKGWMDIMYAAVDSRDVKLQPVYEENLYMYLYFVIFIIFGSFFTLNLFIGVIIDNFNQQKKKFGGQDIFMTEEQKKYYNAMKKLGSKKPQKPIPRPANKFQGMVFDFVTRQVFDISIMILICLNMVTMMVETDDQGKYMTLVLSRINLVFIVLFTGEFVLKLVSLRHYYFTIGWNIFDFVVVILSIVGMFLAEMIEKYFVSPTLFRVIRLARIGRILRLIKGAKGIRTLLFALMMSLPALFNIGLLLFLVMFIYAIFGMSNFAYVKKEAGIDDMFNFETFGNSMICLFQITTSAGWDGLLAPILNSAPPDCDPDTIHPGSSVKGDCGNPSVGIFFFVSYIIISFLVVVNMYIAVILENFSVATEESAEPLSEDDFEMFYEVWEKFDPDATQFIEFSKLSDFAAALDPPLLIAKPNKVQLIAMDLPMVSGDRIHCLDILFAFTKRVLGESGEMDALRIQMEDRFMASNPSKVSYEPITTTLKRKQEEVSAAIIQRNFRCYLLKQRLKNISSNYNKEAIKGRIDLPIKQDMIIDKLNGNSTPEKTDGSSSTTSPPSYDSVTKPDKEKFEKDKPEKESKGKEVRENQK

inhibition [1]: > 50% | metabolised at 1 h, 1 µM [2]: < 15% | t1/2 [3]: > 17.03 h | metabolised at 4 h, 1000 ng/ml [4]: < 15% | t1/2 [5]: > 17.03 h | inhibition [6]: > 50% | IC50 [7]: 48.3 nM | inhibition [8]: inactive | inhibition [9]: inactive | Tmax [10]: 1 h | half-life [11]: 10 h | AUC [12]: 122.473 µg·h/mL | Kp at 1 h [13]: 0.08 | Kp at 24 h [15]: 0.31 | inhibition [16]: Active | inhibition [17]: inactive | inhibition [18]: inactive
Structure (SMILES): CCCCCCCC/C=C\CCCCCCCC(=O)N[C@H](CCCCN)C(=O)O.Cl
Activity [14]: Toxic
